Results as given in ChEMBL document CHEMBL3864138, “First discovery of novel 3-hydroxy-quinazoline-2,4(1H,3H)-diones as specific anti-vaccinia and adenovirus agents via 'privileged scaffold' refining approach” (Bioorg Med Chem Lett, 2016).

How the values were obtained:
Vaccinia virus [1] = experiment: Antiviral activity against Vaccinia virus infected in HEL cells assessed as inhibition of virus-induced cytopathicity; type: functional, cell-based; conditions: Orthopoxvirus vaccinia
[2] = Cytotoxicity against HEL cells assessed as alteration of cell morphology after 3 days by microscopic analysis; type: toxicity, cell-based; conditions: human
Method in brief: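 HEL cell cultures were checked by microscopy for compound cytotoxicity, reported as MCC. The highest concentration tested was […].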

Human adenovirus 2 = experiment: Antiviral activity against Human adenovirus 2 infected in HEL cells assessed as inhibition of virus-induced cytopathicity; type: functional, cell-based; conditions: Human mastadenovirus C
Vaccinia virus [3] = experiment: Potency index, ratio of brivudin EC50 against Vaccinia virus infected in HEL cells to compound EC50 against Vaccinia virus infected in HEL cells; type: functional, Orthopoxvirus vaccinia
Vaccinia virus [4] = experiment: Potency index, ratio of cidofovir EC50 against Vaccinia virus infected in HEL cells to compound EC50 against Vaccinia virus infected in HEL cells; type: functional, Orthopoxvirus vaccinia

Row | SMILES | EC50 (Vaccinia virus [1]) | MCC at 72 h [2] | EC50 (Human adenovirus 2) | Ratio EC50 (Vaccinia virus [3]) | Ratio EC50 (Vaccinia virus [4])
1 | Cn1c(=O)n(O)c(=O)c2cc(-c3cn(Cc4c(F)cccc4F)nn3)ccc21 | > 100 µM | 100 µM | > 100 µM |  | 
2 | Cn1c(=O)n(O)c(=O)c2cc(-c3cn(Cc4ccc(F)cc4)nn3)ccc21 | > 100 µM | > 100 µM | > 100 µM |  | 
3 | CCn1c(=O)n(O)c(=O)c2cc(-c3cn(Cc4c(F)cccc4F)nn3)ccc21 | > 100 µM | > 100 µM | 8 µM |  | 
4 | O=c1[nH]c(=O)n([C@H]2C[C@H](O)[C@@H](CO)O2)cc1/C=C/Br [BRIVUDINE] | 15 µM | > 250 µM |  |  | 
5 | CCn1c(=O)n(O)c(=O)c2cc(-c3cn(Cc4ccc(OC)cc4)nn3)ccc21 | > 100 µM | > 100 µM | 6.2 µM |  | 
6 | CCn1c(=O)n(O)c(=O)c2cc(-c3cn(Cc4ccc(F)cc4F)nn3)ccc21 | > 100 µM | 20 µM | > 100 µM |  | 
7 | Cn1c(=O)n(O)c(=O)c2cc(-c3cn(Cc4ccccc4F)nn3)ccc21 | > 100 µM | > 100 µM | > 100 µM |  | 
8 | CCn1c(=O)n(O)c(=O)c2cc(-c3cn(Cc4ccccc4)nn3)ccc21 | > 100 µM | > 100 µM | 12 µM |  | 
9 | Cn1c(=O)n(O)c(=O)c2cc(-c3cn(Cc4cccc(F)c4)nn3)ccc21 | > 100 µM | > 100 µM | > 100 µM |  | 
10 | CCn1c(=O)n(O)c(=O)c2cc(-c3cn(Cc4cc(F)ccc4F)nn3)ccc21 | > 100 µM | 20 µM | > 100 µM |  | 
11 | Nc1ccn(C[C@@H](CO)OCP(=O)(O)O)c(=O)n1 [CIDOFOVIR] | 25 µM | > 250 µM | 10 µM |  | 
12 | CCn1c(=O)n(O)c(=O)c2cc(-c3cn(Cc4ccc([N+](=O)[O-])cc4)nn3)ccc21 | 1.7 µM | > 100 µM | > 100 µM | 8 - 15 | 15
13 | CCn1c(=O)n(O)c(=O)c2cc(-c3cn(Cc4ccc(F)c(F)c4)nn3)ccc21 | 1.9 µM | 20 µM | > 100 µM |  | 
14 | CCn1c(=O)n(O)c(=O)c2cc(-c3cn(Cc4ccc(F)cc4)nn3)ccc21 | > 100 µM | 100 µM | > 100 µM |  | 
15 | Cc1cn([C@H]2C[C@H](F)[C@@H](CO)O2)c(=O)[nH]c1=O [ALOVUDINE] |  | > 250 µM | 10 µM |  | 
16 | Cn1c(=O)n(O)c(=O)c2cc(-c3cn(Cc4ccc([N+](=O)[O-])cc4)nn3)ccc21 | 2.4 µM | > 100 µM | > 100 µM |  | 
17 | Cn1c(=O)n(O)c(=O)c2cc(-c3cn(Cc4ccc(F)c(F)c4)nn3)ccc21 | 5 µM | 100 µM | > 100 µM |  | 
18 | CCn1c(=O)n(O)c(=O)c2cc(-c3cn(Cc4ccccc4C)nn3)ccc21 | > 100 µM | 20 µM | > 100 µM |  | 
19 | CCn1c(=O)n(O)c(=O)c2cc(-c3cn(Cc4ccc(C#N)cc4)nn3)ccc21 | 15 µM | > 100 µM | > 100 µM |  | 
20 | CCn1c(=O)n(O)c(=O)c2cc(-c3cn(Cc4ccccc4F)nn3)ccc21 | > 100 µM | > 100 µM | 6.5 µM |  | 
21 | CCn1c(=O)n(O)c(=O)c2cc(-c3cn(Cc4c(Cl)cccc4Cl)nn3)ccc21 | > 100 µM | > 100 µM | > 100 µM |  | 
22 | Cn1c(=O)n(O)c(=O)c2cc(-c3cn(Cc4cc(F)ccc4F)nn3)ccc21 | > 100 µM | > 100 µM | > 100 µM |  | 
23 | Cn1c(=O)n(O)c(=O)c2cc(-c3cn(Cc4c(Cl)cccc4Cl)nn3)ccc21 | > 100 µM | > 100 µM | > 100 µM |  | 
24 | Cc1ccccc1Cn1cc(-c2ccc3c(c2)c(=O)n(O)c(=O)n3C)nn1 | > 100 µM | 100 µM | > 100 µM |  | 
25 | Cn1c(=O)n(O)c(=O)c2cc(-c3cn(Cc4ccc(C#N)cc4)nn3)ccc21 | > 100 µM | > 100 µM | > 100 µM |  | 
26 | Nc1ccn([C@H]2CC[C@@H](CO)O2)c(=O)n1 [ZALCITABINE] |  | > 250 µM | 7.2 µM |  | 
27 | COc1ccc(Cn2cc(-c3ccc4c(c3)c(=O)n(O)c(=O)n4C)nn2)cc1 | > 100 µM | > 100 µM | 12 µM |  | 
28 | CCn1c(=O)n(O)c(=O)c2cc(-c3cn(Cc4cccc(F)c4)nn3)ccc21 | > 100 µM | > 100 µM | 13 µM |  | 
29 | Cn1c(=O)n(O)c(=O)c2cc(-c3cn(Cc4ccc(F)cc4F)nn3)ccc21 | > 100 µM | 100 µM | > 100 µM |  | 
30 | Cn1c(=O)n(O)c(=O)c2cc(-c3cn(Cc4ccccc4)nn3)ccc21 | > 100 µM | > 100 µM | > 100 µM |  | 
